The record followed here is article PMC4837022 (Nature chemical biology, 2016).

What all share (type): cell-based, murine
Experiment [1] relates to CD4+ T-cell blasts (S-phase entry). The experiment is described as follows: S-phase entry by EdU labeling, delayed inhibitor addition. The settings on record: GDC-0941 1.5 µM added 12 hours after IL-2 stimulation.
The subject of experiment [2] is pSTAT5 in CD4+ T-cell blasts. The experiment is described as follows: pSTAT5 time course after IL-2 stimulation. The note with it: tofacitinib 50 nM. In a few lines: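 Rested mouse CD4+ T-cell blasts received 15 nM test compound or a reference JAK inhibitor (50 nM), 2 h before or 90 min after rhIL-2 (50 u/mL). pSTAT5 and pS6 (Ser240/244) were read by phosphoflow at the indicated times from 15 min onward: 2% PFA fixation, 90% methanol permeabilisation, barcoding. MFI was normalised to the 15-min DMSO maximum and given as mean ± SEM of 4–10 independent experiments.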

In a further experiment the test system is CD4+ T-cell blasts. The experiment can be described thus: IL-2-driven T-cell proliferation. The note with it: Mus musculus, read-out: EC90 for blocking T-cell proliferation.

SMILES strings stand for the structures.

Turning to `CS(=O)(=O)N1CCN(Cc2cc3nc(-c4cccc5[nH]ncc45)nc(N4CCOCC4)c3s2)CC1` [GDC0941], in experiment [1], the S-phase entry entry is given as “prevented the majority of cells from entering S-phase”. Consider `C[C@@H]1CCN(C(=O)CC#N)C[C@@H]1N(C)c1ncnc2[nH]ccc12` [tofacitinib], for which, in experiment [2], the “reduction of pSTAT5 levels during the second wave” value is given as greater than 50%. For the same molecule, in the experiment with CD4+ T-cell blasts, the EC90 worked out at 50 nM.
